16 molecules from ChEMBL document CHEMBL2434926, “New di(hetero)arylethers and di(hetero)arylamines in the thieno[3,2-b]pyridine series: synthesis, growth inhibitory activity on human tumor cell lines and non-tumor cells, effects on cell cycle and on programmed cell death” (Eur J Med Chem, 2013) can be followed below.

Usually GI50 stands for the concentration giving 50% growth inhibition.

In series [1] the test system is MCF7. Nature of the series: Growth inhibition of human MCF7 cells after 48 hrs by SRB assay. Type of series: functional. The settings on record: MCF7, 48 h. In outline:
(§1)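 Sulforhodamine B assay. MCF-7, NCI-H460, HCT15 kept in RPMI-1640 with 10% heat-inactivated FBS and 2 mM glutamine, seeded 7.5 × 10^3 cells/well. HeLa and HepG2 kept in DMEM with 10% FBS, 2 mM glutamine and penicillin/streptomycin, seeded 1.0 × 10^4 cells/well. Cultures at 37 °C, 5% CO2. GI50 is the concentration giving 50% inhibition of net growth; three independent experiments in triplicate, mean ± SD; ellipticine positive control.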
For orientation: Sulforhodamine B stains cellular protein and so reports cell mass.

The subject of another series is HeLa. Nature of the series: Growth inhibition of human HeLa cells after 48 hrs by SRB assay. Type of series: functional. In outline:
as §1

The subject of series [2] is NCI-H460. In words: Growth inhibition of human NCI-H460 cells after 48 hrs by SRB assay. Type of series: functional. Conditions: NCI-H460, 48 h. In outline:
as §1

The next series deals with HCT-15. In words: Growth inhibition of human HCT15 cells after 48 hrs by SRB assay. Type of series: functional. The settings on record: HCT-15, 48 h. In outline:
as §1

Series [3] in a line: Growth inhibition of PLP2 cells after 48 hrs by SRB assay. Type of series: cell-based, Sus scrofa. Conditions: pig. In outline: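 Porcine liver primary cells (PLP2), established by the authors, subcultured before confluence, seeded 1.0 × 10^4 cells/well in DMEM with 10% FBS and penicillin/streptomycin. Treated 48 h with compound solutions, then sulforhodamine B read-out. GI50 is the concentration inhibiting 50% of net growth; three independent experiments in triplicate, mean ± SD; ellipticine positive control.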

The next series deals with HepG2. Nature of the series: Growth inhibition of human HepG2 cells after 48 hrs by SRB assay. Type of series: functional. Conditions: HepG2, 48 h. In outline: as §1
For series [4], the system named is NCI-H460. In words: Cell cycle arrest in human NCI-H460 cells assessed as accumulation at sub-G1 phase at GI50 after 24 hrs by propidium iodide staining-based flow cytometry. Type of series: functional. A general note: Flow cytometry measures light scatter and fluorescence of single cells or particles in a stream.
Series [5] relates to NCI-H460. In words: Induction of apoptosis in human NCI-H460 cells at GI50 after 24 hrs by TUNEL assay. It counts as functional, cell-based. In outline:
(§2)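 NCI-H460 seeded at 1 × 10^5 cells/well, grown 24 h at 37 °C, treated with compound at GI50, DMSO vehicle or medium for 24 h or 48 h. Fixed in 4% paraformaldehyde 30 min, cytospun, permeabilized with ice-cold 0.1% Triton X-100 in 0.1% sodium citrate 2 min, TUNEL reaction mix (enzyme 1:20) 1 h, DAPI counterstain. Fluorescence microscopy counting at least 500 cells per slide (about 300 in some 48 h samples). Mean ± SEM of three independent experiments; two-tailed paired t-test versus DMSO.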

In series [6] the test system is NCI-H460. In words: Induction of apoptosis in human NCI-H460 cells at GI50 after 48 hrs by TUNEL assay relative to DMSO-treated control. Type of series: functional. In outline:
as §2

Series [7] can be described thus: Growth inhibition of human A375-C5 cells after 48 hrs by SRB assay. Type of series: functional. Conditions: A375-C5, 48 h.
The nature of series [8]: Growth inhibition of human A375-C5 cells. Type of series: functional.
Series [9] relates to MCF7. In words: Growth inhibition of human MCF7 cells. It counts as functional.
Series [10] concerns NCI-H460. Nature of the series: Growth inhibition of human NCI-H460 cells. Type of series: functional.

The source made the active and inactive calls. The rule behind the calls is not given here.

On to `Fc1cccc(Oc2ccnc3ccsc23)c1`, for which the GI50 in the series with MCF7 [1] came to 102 µM; with HeLa it was 34.5 µM; in the series on NCI-H460 [2] it was 103 µM; in the series with HCT-15 it was 103 µM; with HepG2, 42.6 µM. Moreover, the GI50 at 48 h in series [3] is > 125 µM.
As for `COc1ccccc1Nc1ccnc2ccsc12`, the outcome in the series with NCI-H460 [4] and in the series with NCI-H460 [5] was Active. The GI50 was determined as 5.88 µM in the series with MCF7 [1]; 1.4 µM with HeLa; 5.4 µM in the series on NCI-H460 [2]; 5.91 µM with HCT-15; 18 µM with HepG2. In series [3], this molecule returned a GI50 at 48 h of 6.56 µM. The Activity in the series on NCI-H460 [6] is listed as >30%.
With `COc1cccc(Oc2ccnc3ccsc23)c1`, the outcome in the series with NCI-H460 [4] and with NCI-H460 [5] was Active. Moreover, the GI50 was 1.56 µM in the series with MCF7 [1]; 3.14 µM with HeLa; 1.04 µM in the series on NCI-H460 [2]; 0.39 µM with HCT-15; 2.7 µM in the series with HepG2. Besides, the GI50 at 48 h in [3] was 26.7 µM. Besides, the Activity with NCI-H460 [6] is on record as >30%.
As to `COc1ccc(Oc2ccnc3ccsc23)cc1`, the GI50 in the series with MCF7 [1] stood at 93.3 µM; with HeLa it was 49.4 µM; in the series with NCI-H460 [2], 86.8 µM; in the series with HCT-15 it was 86 µM; in the series on HepG2, 53.2 µM. In series [3], this molecule had a GI50 at 48 h of 94.5 µM.
As to `COC(=O)c1sc2cccnc2c1Nc1ccc(OC)cc1N`, the concentration for 50% growth inhibition (GI50) (in the series on MCF7 [1]; in the series with NCI-H460 [2]; with HepG2; in series [7]) was 1 µM throughout.
With `Fc1cccc(Nc2ccnc3ccsc23)c1`, the GI50 is 63.7 µM in the series with MCF7 [1]; 69.2 µM with HeLa; 77.5 µM in the series with NCI-H460 [2]; 70.7 µM in the series on HCT-15; 32 µM in the series on HepG2. Also, the concentration for 50% growth inhibition (GI50) at 48 h in series [3] worked out at 119 µM.
Consider `COc1cccc(Nc2ccnc3ccsc23)c1`, for which the outcome in the series with NCI-H460 [4] and in the series on NCI-H460 [5] was Active. Besides, the 50% growth inhibitory concentration (GI50) was 0.25 µM with MCF7 [1]; 0.09 µM in the series with HeLa; 0.28 µM in the series with NCI-H460 [2]; 0.31 µM in the series with HCT-15; 5.02 µM with HepG2. Moreover, the GI50 at 48 h in series [3] is 1.94 µM. The Activity in the series on NCI-H460 [6] is >30%.
On to `COc1ccc(Nc2ccnc3ccsc23)cc1`, for which the GI50 with MCF7 [1] is 20.2 µM; in the series on HeLa, 20.4 µM; in the series on NCI-H460 [2], 19.4 µM; with HCT-15, 25.9 µM; in the series on HepG2, 22.1 µM. Further, the GI50 at 48 h in series [3] came out at 22.7 µM.
Consider `COC(=O)c1sc2cc(Oc3cccc(OC)c3)cnc2c1N`, for which the GI50 (in series [8]; with MCF7 [9]; in the series on NCI-H460 [10]) was 1 µM throughout.
In the case of `Cc1c2ccncc2c(C)c2c1[nH]c1ccccc12` [ELLIPTECINE], the 50% growth inhibitory concentration (GI50) was 4.32 µM in the series with MCF7 [1]; 3.28 µM in the series with HeLa; 5.77 µM in the series with NCI-H460 [2]; 1.91 µM in the series with HCT-15; 5.38 µM in the series with HepG2. In series [3], the concentration for 50% growth inhibition (GI50) at 48 h came to 2.06 µM.
As to `Fc1ccccc1Nc1ccnc2ccsc12`, the concentration for 50% growth inhibition (GI50) is 94.4 µM with MCF7 [1]; 26.4 µM in the series on HeLa; 79.5 µM in the series with NCI-H460 [2]; 86.7 µM in the series with HCT-15; 25.8 µM in the series on HepG2. The molecule also returned a 50% growth inhibitory concentration (GI50) at 48 h in series [3] of 115 µM.
With `Fc1ccccc1Oc1ccnc2ccsc12`, the concentration for 50% growth inhibition (GI50) was 74.3 µM in the series on MCF7 [1]; 50.3 µM in the series on HeLa; 78 µM in the series with NCI-H460 [2]; 97.2 µM in the series on HCT-15; 16.4 µM in the series on HepG2. Further, it took 87.2 µM to inhibit growth in series [3] by half (GI50 at 48 h).
With `COC(=O)c1sc2cc(Oc3cccc(OC)c3OC)cnc2c1N`, the GI50 (in series [8]; in the series on MCF7 [9]; with NCI-H460 [10]) was 1 µM in each case.
As for `COc1ccccc1Oc1ccnc2ccsc12`, the 50% growth inhibitory concentration (GI50) with MCF7 [1] came out at 90.9 µM; in the series on HeLa it was 28.9 µM; in the series with NCI-H460 [2] it was 94.2 µM; with HCT-15, 91.2 µM; in the series on HepG2 it was 62.7 µM. Besides, the 50% growth inhibitory concentration (GI50) at 48 h in series [3] was > 125 µM.
With `Fc1ccc(Nc2ccnc3ccsc23)cc1`, the GI50 stood at 80.7 µM in the series with MCF7 [1]; 77.5 µM with HeLa; 78.5 µM with NCI-H460 [2]; 91.2 µM in the series on HCT-15; 26.3 µM with HepG2. Also, the GI50 at 48 h in [3] was 100 µM.
As to `Fc1ccc(Oc2ccnc3ccsc23)cc1`, the GI50 with MCF7 [1] worked out at 98.5 µM; with HeLa, 33.8 µM; in the series with NCI-H460 [2], 101 µM; with HCT-15, 88.1 µM; in the series with HepG2, 45.1 µM. The GI50 at 48 h in series [3] is > 125 µM.
